Compound activity from PubChem.
MsrA inh: bovine MsrA inhibition; purified bovine MsrA, absorbance read-out; inhibition, % at 15.5 µM; 0.75% of 360,000 active;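 note: 0% = vehicle wells with enzyme and 100% = reference inhibitor wells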
Bfl-1 A1 inh: inhibitors of the anti-apoptotic protein A1, read as caspase activation | caspase activation, % (no concentration beside the values) | AID 2462 | 0.066% of 330,000 active | MEF A1-2A-BIM cells, Caspase-Glo 3/7 luminescence, 3 h; percent of clofoctol response, vehicle zero;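 active = over half of replicate activation scores above 10%, or exactly half above 10 with the replicate mean above 10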
procasp7 counter: counter-screen for procaspase-3 activators: activators of human procaspase-7; P55210; recombinant procaspase-7, Ac-DEVD-pNA absorbance 405 nm; D23A/D198A/D206A triple mutant, cannot self-cleave; scale: DMSO 0, 5 µM enzyme 100; activation, % at 8.5 µM; 0.093% of 330,000 active;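 active = percent activation above the screen-wide mean plus 3 SD, cut at about 25% in these data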
Target sequence (P55210 whole entry D23A/D198A/D206A): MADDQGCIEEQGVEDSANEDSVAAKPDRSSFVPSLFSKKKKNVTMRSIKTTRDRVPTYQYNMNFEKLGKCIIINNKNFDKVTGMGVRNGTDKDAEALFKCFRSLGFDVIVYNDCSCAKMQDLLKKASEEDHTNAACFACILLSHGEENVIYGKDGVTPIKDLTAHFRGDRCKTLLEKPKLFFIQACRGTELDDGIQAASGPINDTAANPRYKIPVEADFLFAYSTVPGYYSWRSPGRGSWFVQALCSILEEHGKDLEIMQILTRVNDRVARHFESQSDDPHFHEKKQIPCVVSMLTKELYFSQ
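buffer or medium = Zinc-free HEPES/NaCl buffer, pH 7.4 | material = Procaspase-7 triple mutant (PC-7 D3A) | input = 2 µM procaspase-7 mutant as dispensed | signal = Epi-absorbance of released pNA at 405 nm, two timepoints | timing = 1 h preincubation, 2 h reaction | replicates = singlicate compound testing | evaluation = % activation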
proCasp3 act: activates human procaspase-3; AID 463141; recombinant procaspase-3 D3A, Ac-DEVD-pNA absorbance 405 nm; activation, % at 8.5 µM; 0.11% of 330,000 active;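 active = activation above the mean of all tested compounds plus 3 SD, cut at about 21% in these data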;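 note: 0% = DMSO alone and 100% = DMSO wells spiked with extra 5 µM PC-3 D3A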
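Assay system – Procaspase-3 D3A mutant · Benchmarks – DMSO low control, extra-enzyme high control · Technique – 405 nm absorbance of p-nitroaniline, reads at 0 and 120 min · Doses – 8.5 µM nominal · Measure – % activation between DMSO and enzyme-spiked controls · Also added – Ac-DEVD-pNA chromogenic peptide substrate · Schedule – 1 h compound preincubation, 2 h substrate hydrolysis at 25 °C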
MsrA act: activators of bovine methionine sulfoxide reductase A. purified bovine MsrA, absorbance read-out. activation, % at 10.6 µM. 0.3% of 360,000 active. AID 602163; in the data active = activation above about 7.5%;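 note: 0% = vehicle and 100% = reference activator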
MsrA conf: confirmation of bovine MsrA inhibitors; shares compounds with MsrA inh; AID 651822; 41% of 2,300 active; purified bovine MsrA, absorbance read-out; inhibition, % at 15.5 µM;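 note: coupled to thioredoxin reductase with NADPH and selenocystamine and DMSO as substrate; 0% = vehicle only and 100% = full effect of reference inhibitor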
An asterisk follows results filed as active. Most compounds without a hit are left out; they make up all but 1.2% or so of the library. Cut-off read from the data, not from the text of the source, unless noted: active = inhibition above about 4.5%; inactive = the rest.

Screening CCCNC(=O)c1cc(C2CCCN(C(=O)c3ccc(OC)cc3)C2)on1 (configuration not stated) returned MsrA inh 0 and MsrA act 1.
CN(C)c1ccc(/C=N/NC(=O)CNC(=O)c2ccc3c(c2)OCCO3)cc1 was read as MsrA inh 5.1*, Bfl-1 A1 inh 0, procasp7 counter -4, proCasp3 act -4, MsrA act -10 and MsrA conf 5.1*.
C=CCN1[C@@H](C)[C@@H](c2ccccc2)Oc2c(Cl)cccc2S1(=O)=O was read as MsrA inh -1.
For CN(C)Cc1ccccc1 the results were MsrA inh 0.
For C[C@@H]1ON(C)[C@H]2C[C@H]3c4cc(-c5cccc(Cl)c5)ccc4CCN3C[C@@H]12 the results were MsrA inh 0.
`O=C1c2ccc3c4c(ccc(c24)C(=O)N1c1cccc(O)c1)C(=O)N(c1cccc(O)c1)C3=O` gave MsrA inh 9.5*, Bfl-1 A1 inh -1, procasp7 counter -1, proCasp3 act 1, MsrA act 3 and MsrA conf 7.1*.
Screening O=C(CCCCCn1c(=S)[nH]c2cc3c(cc2c1=O)OCO3)N1CCN(Cc2ccccc2)CC1 returned MsrA inh 0, Bfl-1 A1 inh 1, procasp7 counter 7, proCasp3 act -2 and MsrA act -1.
COc1cccc(C2=N/C(=C\N(C)C)C(=O)O2)c1 was read as MsrA inh 11*, Bfl-1 A1 inh 0, procasp7 counter 0, proCasp3 act 2, MsrA act -8 and MsrA conf 7.0*.
Screening Cc1ccc(NC(=O)Cn2cccc2C2=NC(c3ccccc3)CO2)cc1C (configuration not stated) returned MsrA inh 43*, Bfl-1 A1 inh 0, procasp7 counter -4, proCasp3 act -10, MsrA act 0 and MsrA conf 0.
Screening CSc1ccc(/C=C/C(=O)NC(=O)c2ccccc2O)cc1 returned MsrA inh 6.0*, Bfl-1 A1 inh -6, procasp7 counter 4, proCasp3 act 2, MsrA act -12 and MsrA conf 4.7*.
For COC(=O)C1=C(C)N(C)C(=NCc2cc(OC)c(OC)c(OC)c2)NC1c1ccc(Cl)cc1 (configuration not stated) the results were MsrA inh 1.
Screening O=C(N[C@@H](Cc1cccnc1)C(=O)N1CCC[C@H]1C(=O)NCCc1ccccc1Cl)c1ccc(Cl)cc1Cl returned MsrA inh 2.
COc1ccc(NC(=O)CN(C)C(=O)/C=C/c2cn(-c3ccccc3)nc2-c2ccc(C)cc2)cc1 was read as MsrA inh 4.9*, Bfl-1 A1 inh 0, procasp7 counter -2, proCasp3 act 4, MsrA act -4 and MsrA conf 3.
Screening O=C1CCCN1C(=O)CSc1nnnn1-c1ccccc1 returned MsrA inh 2, Bfl-1 A1 inh 1, procasp7 counter 4, proCasp3 act 5 and MsrA act -2.
CC[C@]12c3[nH]c4cc(-c5ccco5)ccc4c3CCN1C(=O)[C@@H](CC(=O)NCCCn1ccnc1)C[C@@H]2C(=O)N1CCN(C(=O)c2ccco2)CC1 was read as MsrA inh 0, procasp7 counter 1, proCasp3 act -7 and MsrA act -3.
`COCCNC(=O)c1cc2cc3ccc(OC)cc3nc2o1` gave MsrA inh 4.8*, Bfl-1 A1 inh -1, procasp7 counter -4, proCasp3 act -10, MsrA act -5 and MsrA conf 4.
For CC1(C)CC(=O)C=C(C2CC2)C1=O the results were MsrA inh 0.
For COc1cc2c(cc1OC)/C(=C/C(C)=O)OC2 the results were MsrA inh 6.9* and MsrA conf 4.
